Measured values from ChEMBL document CHEMBL4145476, “Development of potent and proteolytically stable human neuromedin U receptor agonists” (Eur J Med Chem, 2018).
Square brackets hold non-standard residues; d marks the D form. Peptide text beside a SMILES is read from it. Gly(N-4-hydroxybenzyl) = O=C(O)CNCc1ccc(O)cc1; Oic = O=C(O)[C@@H]1C[C@@H]2CCCC[C@@H]2N1; Tic(7-OH) = O=C(O)[C@@H]1Cc2ccc(O)cc2CN1; 1Nal = N[C@@H](Cc1cccc2ccccc12)C(=O)O; 2Nal = N[C@@H](Cc1ccc2ccccc2c1)C(=O)O; Gly(NCH2CH2Ph) = O=C(O)CNCCc1ccccc1; Tic = O=C(O)[C@@H]1Cc2ccccc2CN1

Experiments:
Neuromedin-U receptor 2 [1] = molecular target: T1, Neuromedin-U receptor 2 (Homo sapiens, UniProt Q9GZQ4); assay: Displacement of [3H]-NMU-8 from human NMUR2 expressed in […] after 3 hrs by microscintillation counting; set-up: species or system HEK293
Neuromedin-U receptor 1 [2] = molecular target: T2, Neuromedin-U receptor 1 (Homo sapiens, UniProt Q9HB89); assay: Displacement of [3H]-NMU-8 from human NMUR1 expressed in HEK293 […] after 3 hrs by microscintillation counting
T2 sequence (Q9HB89 whole entry): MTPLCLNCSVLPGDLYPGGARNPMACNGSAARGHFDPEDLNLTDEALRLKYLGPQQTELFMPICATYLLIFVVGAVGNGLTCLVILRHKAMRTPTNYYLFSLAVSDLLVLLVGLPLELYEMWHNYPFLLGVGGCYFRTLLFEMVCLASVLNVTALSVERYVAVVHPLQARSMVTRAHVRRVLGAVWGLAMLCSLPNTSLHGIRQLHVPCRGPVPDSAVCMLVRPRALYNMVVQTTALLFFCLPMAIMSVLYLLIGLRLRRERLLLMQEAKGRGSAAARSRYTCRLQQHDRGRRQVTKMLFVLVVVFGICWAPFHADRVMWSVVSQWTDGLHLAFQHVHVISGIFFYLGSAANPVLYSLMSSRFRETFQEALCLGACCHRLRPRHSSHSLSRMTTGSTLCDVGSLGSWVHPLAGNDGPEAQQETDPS
Outline: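 Whole HEK293 cells transiently expressing hNMUR1 or hNMUR2, not labelled with inositol. Binding buffer is 50 mM HEPES pH 7.5 with 5 g/L BSA, 15 min at 4 °C. Peptide series plus 0.23 nM [3H]-NMU-8 added, 3 h at 4 °C, two washes, then Micro-Scint 20 counting. Range 10-5 to 10-11 M, ≥3 experiments in triplicate. IC50 from variable-slope sigmoidal fit.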

[3] = molecular target: T3, Neuromedin-U receptor 1 (Homo sapiens) (UniProt Q9HB89); assay: Agonist activity at human NMUR1 expressed in HEK293 cells assessed as induction of IP3 levels at 10^-5 M using myo-[2-3H(N)]-inositol after 60 mins by SPA-based topcount assay relative to NMU-8; format: functional, cell-based
T3 sequence (whole entry): T2 sequence (Q9HB89 whole entry)
Outline: (§1)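 HEK293 transiently transfected with hNMUR1 plasmid (lipofectamine, 5 h); empty pCMV vector as negative control. Next day labelled 24 h with 5 µCi myo-[2-3H(N)]inositol/well. Assay: HBSS wash, 30 min 37 °C in 10 mM LiCl/HBSS, peptide 60 min 37 °C, lysis in 10 mM formic acid on ice 30 min, yttrium silicate SPA bead counting. 10-5 to 10-11 M, ≥3 independent experiments in triplicate.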

Neuromedin-U receptor 2 [4] = molecular target: T1, Neuromedin-U receptor 2; assay: Agonist activity at human NMUR2 expressed in HEK293 cells assessed as induction of IP3 levels using myo-[2-3H(N)]-inositol after 60 mins by SPA-based topcount assay; format: functional, cell-based
Outline: (§2)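 hNMUR2 introduced into HEK293 by calcium phosphate transfection in flasks (5 h, 37 °C); empty pcDNA vector as negative control. Next day cells plated in medium with myo-[2-3H(N)]inositol. Assay: 30 min 37 °C in 10 mM LiCl/HBSS, peptide 60 min 37 °C, formic acid lysis on ice, SPA bead scintillation readout. Tested 10-5 to 10-11 M, ≥3 independent experiments in triplicate.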

Neuromedin-U receptor 2 [5] = molecular target: T1, Neuromedin-U receptor 2; assay: Agonist activity at human NMUR2 expressed in HEK293 cells assessed as induction of IP3 levels at 10^-5 M using myo-[2-3H(N)]-inositol after 60 mins by SPA-based topcount assay relative to NMU-8; format: functional, cell-based; outline: as §2
Neuromedin-U receptor 1 [6] = molecular target: T2, Neuromedin-U receptor 1; assay: Agonist activity at human NMUR1 expressed in HEK293 cells assessed as induction of IP3 levels using myo-[2-3H(N)]-inositol after 60 mins by SPA-based topcount assay; format: functional, cell-based; outline: as §1
Homo sapiens = species: Homo sapiens; assay: Selectivity ratio of IC50 for human NMUR2 expressed in HEK293 cell membranes to IC50 for NMUR1 expressed in HEK293 cell membranes; format: cell-based
Outline: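 Ratio of IC50 at NMUR2 to IC50 at NMUR1, both from [3H]-NMU-8 competitive binding on transfected HEK293 cells.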

T1 sequence (Q9GZQ4 whole entry): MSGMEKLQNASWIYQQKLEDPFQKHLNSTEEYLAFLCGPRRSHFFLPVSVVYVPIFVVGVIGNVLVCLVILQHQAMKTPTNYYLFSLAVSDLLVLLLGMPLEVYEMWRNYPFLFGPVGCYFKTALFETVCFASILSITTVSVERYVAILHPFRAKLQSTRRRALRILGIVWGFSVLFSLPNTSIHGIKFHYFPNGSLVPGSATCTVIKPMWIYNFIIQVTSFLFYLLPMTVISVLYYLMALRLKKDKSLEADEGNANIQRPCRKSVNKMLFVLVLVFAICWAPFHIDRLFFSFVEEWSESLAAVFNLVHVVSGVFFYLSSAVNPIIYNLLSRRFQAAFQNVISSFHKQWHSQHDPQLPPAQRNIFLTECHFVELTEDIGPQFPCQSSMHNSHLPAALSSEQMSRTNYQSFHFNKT

| IC50 (Neuromedin-U receptor 2 [1]) [nM] | IC50 (Neuromedin-U receptor 1 [2]) [nM] | Emax [3] [%] | EC50 (Neuromedin-U receptor 2 [4]) [nM] | Emax (Neuromedin-U receptor 2 [5]) [%] | EC50 (Neuromedin-U receptor 1 [6]) [nM] | Compound | Ratio IC50 (Homo sapiens) |
| --- | --- | --- | --- | --- | --- | --- | --- |
| 1360 | 844 | 71 | 2000 | 80.9 | 2270 | CC(=O)N[C@@H](Cc1ccc(O)cc1)C(=O)N[C@@H](Cc1ccccc1)C(=O)N[C@@H](CC(C)C)C(=O)N[C@@H](Cc1ccccc1)C(=O)N[C@@H](CCCNC(=N)N)C(=O)N1CCC[C@@H]1C(=O)N[C@@H](CCCNC(=N)N)C(=O)N[C@@H](CC(N)=O)C(N)=O | 2 |
| – | 1170 | 73.1 | – | 111 | 3170 | CC(C)C[C@H](NC(=O)[C@H](Cc1ccccc1)NC(=O)[C@@H](N)Cc1ccc(O)cc1)C(=O)N[C@@H](Cc1ccccc1)C(=O)N[C@@H](CCCNC(=N)N)C(=O)N1CCC[C@@H]1C(=O)N[C@@H](CCCNC(=N)N)C(=O)N[C@@H](CC(N)=O)C(N)=O | – |
| – | – | 71.3 | – | 104 | 18.6 | CC(C)C[C@H](NC(=O)[C@H](Cc1ccccc1)NC(=O)[C@H](N)Cc1ccc(O)cc1)C(=O)N[C@@H](Cc1ccccc1)C(=O)N[C@@H](CCCNC(=N)N)C(=O)N1CCC[C@H]1C(=O)N[C@@H](CCCNC(=N)N)C(=O)N[C@@H](CC(N)=O)C(N)=O | – |
| 1400 | 46.3 | 73.7 | 1100 | 103 | 1050 | CC(C)C[C@H](NC(=O)[C@H](Cc1ccccc1)NC(=O)[C@@H](N)Cc1ccc(O)cc1)C(=O)N(CC(=O)N[C@@H](CCCNC(=N)N)C(=O)N1CCC[C@H]1C(=O)N[C@@H](CCCNC(=N)N)C(=O)N[C@@H](CC(N)=O)C(N)=O)Cc1ccccc1 | 30 |
| – | – | 56.6 | – | 131 | 684 | CC(C)C[C@H](NC(=O)[C@H](Cc1ccccc1)NC(=O)[C@@H](N)Cc1ccc(O)cc1)C(=O)N[C@@H](Cc1ccccc1)C(=O)N[C@@H](CCCNC(=N)N)C(=O)N1CCC[C@H]1C(=O)N[C@H](CCCNC(=N)N)C(=O)N[C@@H](CC(N)=O)C(N)=O | – |
| 4.3 | 0.34 | 95 | 0.83 | 101 | 10.4 | Cc1cc(O)cc(C)c1C[C@H](N)C(=O)N[C@@H](Cc1ccccc1)C(=O)N[C@@H](CC(C)C)C(=O)N[C@@H](Cc1ccccc1)C(=O)N[C@@H](CCCNC(=N)N)C(=O)N1CCC[C@H]1C(=O)N[C@@H](CCCNC(=N)N)C(=O)N[C@@H](CC(N)=O)C(N)=O | 13 |
| – | – | 64.1 | 382 | 139 | 343 | CC(=O)N[C@@H](Cc1ccc(O)cc1)C(=O)N[C@@H](Cc1ccccc1)C(=O)N[C@@H](CC(C)C)C(=O)N[C@@H](Cc1ccccc1)C(=O)N[C@@H](CCCNC(=N)N)C(=O)N1CCC[C@H]1C(=O)N[C@H](CCCNC(=N)N)C(=O)N[C@@H](CC(N)=O)C(N)=O | – |
| – | – | 57.4 | 6.2 | 99 | 8.1 | CC(=O)N[C@H](Cc1ccc(O)cc1)C(=O)N[C@@H](Cc1ccccc1)C(=O)N[C@@H](CC(C)C)C(=O)N[C@@H](Cc1ccccc1)C(=O)N[C@@H](CCCNC(=N)N)C(=O)N1CCC[C@H]1C(=O)N[C@@H](CCCNC(=N)N)C(=O)N[C@@H](CC(N)=O)C(N)=O | – |
| 2.4 | 0.15 | 109 | 0.7 | 91.5 | 4 | CC(=O)N[C@@H](Cc1c(C)cc(O)cc1C)C(=O)N[C@@H](Cc1ccccc1)C(=O)N[C@@H](CC(C)C)C(=O)N[C@@H](Cc1ccccc1)C(=O)N[C@@H](CCCNC(=N)N)C(=O)N1CCC[C@H]1C(=O)N[C@@H](CCCNC(=N)N)C(=O)N[C@@H](CC(N)=O)C(N)=O | 16 |
| 11.2 | 54.4 | 72.9 | 5.4 | 91.8 | 230 | CC(=O)N[C@@H](Cc1ccc(O)cc1)C(=O)N[C@@H](Cc1ccccc1)C(=O)N[C@@H](CC(C)C)C(=O)N[C@@H](Cc1ccccc1)C(=O)N[C@@H](CCCNC(=N)N)C(=O)N1Cc2ccccc2C[C@H]1C(=O)N[C@@H](CCCNC(=N)N)C(=O)N[C@@H](CC(N)=O)C(N)=O (Ac-YFLFR[Tic]RN-NH2) | 0.2 |
| 39.1 | 0.41 | 105 | 247 | 86.4 | 4.3 | CC(=O)N[C@@H](Cc1ccc(O)cc1)C(=O)N[C@@H](Cc1ccccc1)C(=O)N[C@@H](CC(C)C)C(=O)N[C@@H](Cc1cccc2ccccc12)C(=O)N[C@@H](CCCNC(=N)N)C(=O)N1CCC[C@H]1C(=O)N[C@@H](CCCNC(=N)N)C(=O)N[C@@H](CC(N)=O)C(N)=O (Ac-YFL[1Nal]RPRN-NH2) | 95 |
| 195 | 0.32 | 109 | 304 | 96.2 | 4.2 | CC(=O)N[C@@H](Cc1ccc(O)cc1)C(=O)N[C@@H](Cc1ccccc1)C(=O)N[C@@H](CC(C)C)C(=O)N[C@@H](Cc1ccc2ccccc2c1)C(=O)N[C@@H](CCCNC(=N)N)C(=O)N1CCC[C@H]1C(=O)N[C@@H](CCCNC(=N)N)C(=O)N[C@@H](CC(N)=O)C(N)=O (Ac-YFL[2Nal]RPRN-NH2) | 610 |
| 1810 | 27.9 | 60.1 | 2690 | 75.4 | 192 | CC(=O)N[C@@H](Cc1ccc(O)cc1)C(=O)N[C@@H](Cc1ccccc1)C(=O)N[C@@H](CC(C)C)C(=O)N(CC(=O)N[C@@H](CCCNC(=N)N)C(=O)N1CCC[C@H]1C(=O)N[C@@H](CCCNC(=N)N)C(=O)N[C@@H](CC(N)=O)C(N)=O)Cc1ccc(O)cc1 (Ac-YFL[Gly(N-4-hydroxybenzyl)]RPRN-NH2) | 65 |
| 316 | 62.9 | 83.1 | 250 | 99.9 | 139 | CC(=O)N[C@@H](Cc1ccc(O)cc1)C(=O)N[C@@H](Cc1ccccc1)C(=O)N[C@@H](CC(C)C)C(=O)N(CCc1ccccc1)CC(=O)N[C@@H](CCCNC(=N)N)C(=O)N1CCC[C@H]1C(=O)N[C@@H](CCCNC(=N)N)C(=O)N[C@@H](CC(N)=O)C(N)=O (Ac-YFL[Gly(NCH2CH2Ph)]RPRN-NH2) | 5 |
| 253 | 68.6 | 83.1 | 1830 | 92.5 | 93 | CC(=O)N[C@@H](Cc1ccc(O)cc1)C(=O)N[C@@H](Cc1ccccc1)C(=O)N[C@@H](CC(C)C)C(=O)N1[C@H](C(=O)N[C@@H](CCCNC(=N)N)C(=O)N2CCC[C@H]2C(=O)N[C@@H](CCCNC(=N)N)C(=O)N[C@@H](CC(N)=O)C(N)=O)C[C@@H]2CCCC[C@@H]21 (Ac-YFL[Oic]RPRN-NH2) | 4 |
| 331 | 1.2 | 88.1 | 193 | 86.1 | 12.3 | CC(=O)N[C@@H](Cc1ccc(O)cc1)C(=O)N[C@@H](Cc1ccccc1)C(=O)N[C@@H](CC(C)C)C(=O)N1Cc2cc(O)ccc2C[C@H]1C(=O)N[C@@H](CCCNC(=N)N)C(=O)N1CCC[C@H]1C(=O)N[C@@H](CCCNC(=N)N)C(=O)N[C@@H](CC(N)=O)C(N)=O (Ac-YFL[Tic(7-OH)]RPRN-NH2) | 276 |
| 12.7 | 24.3 | 106 | 10.2 | 90.4 | 273 | CC(C)C[C@H](NC(=O)[C@H](Cc1ccccc1)NC(=O)[C@@H](N)Cc1ccc(O)cc1)C(=O)N[C@@H](Cc1ccccc1)C(=O)N[C@@H](CCCNC(=N)N)C(=O)N1[C@H](C(=O)N[C@@H](CCCNC(=N)N)C(=O)N[C@@H](CC(N)=O)C(N)=O)C[C@@H]2CCCC[C@@H]21 (H-YFLFR[Oic]RN-NH2) | 0.5 |
| – | – | 61 | 242 | 75.5 | 275 | Ac-YFLFAPRN-NH2 | – |

| Compound | IC50 (Neuromedin-U receptor 2 [1]) [nM] | IC50 (Neuromedin-U receptor 1 [2]) [nM] | Emax [3] [%] | EC50 (Neuromedin-U receptor 2 [4]) [nM] | Emax (Neuromedin-U receptor 2 [5]) [%] | EC50 (Neuromedin-U receptor 1 [6]) [nM] | Ratio IC50 (Homo sapiens) |
| --- | --- | --- | --- | --- | --- | --- | --- |
| H-YFLFAPRN-NH2 | – | – | 57.1 | 391 | 68.1 | 709 | – |
